Source: PMC9893515 (Bioorganic chemistry, 2021)

Biological target: T1, recombinant human TDP2 (Homo sapiens, UniProt O95551)
T1 sequence (O95551 1-362): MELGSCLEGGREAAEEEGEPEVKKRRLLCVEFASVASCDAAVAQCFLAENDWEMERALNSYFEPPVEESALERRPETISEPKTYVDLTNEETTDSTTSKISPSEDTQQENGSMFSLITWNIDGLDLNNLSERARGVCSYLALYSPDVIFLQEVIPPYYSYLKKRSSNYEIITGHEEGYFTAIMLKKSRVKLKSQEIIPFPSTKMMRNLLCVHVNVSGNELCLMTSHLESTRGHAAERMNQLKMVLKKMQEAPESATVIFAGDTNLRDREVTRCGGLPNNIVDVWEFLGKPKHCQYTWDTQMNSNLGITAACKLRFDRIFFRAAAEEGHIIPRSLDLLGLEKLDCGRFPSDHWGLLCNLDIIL
Experiment: Recombinant TDP2 assay
Assay type: biochemical
Settings: not given
Method in brief: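 Human recombinant TDP2 (25 pM) with 1 nM 18-mer 5'-phosphotyrosyl ssDNA, 3'-α32P-cordycepin-labelled. Reaction ran 15 min at room temperature in Tris-HCl pH 7.5, KCl, MgCl2, EDTA, DTT, BSA and Tween 20. Stopped with formamide loading buffer, then 16% denaturing PAGE and phosphorimaging densitometry of product. […] IC50 is 50% enzyme inhibition.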

Compound | IC50
CCOC(=O)c1noc2c1C(=O)c1cnccc1C2=O [Compound 50, Ethyl-4,9-dioxo-4,9-dihydroisoxazolo[5,4-g]isoquinoline-3-carboxylate] | 5.4 ± 0.8 µM
CCOC(=O)c1noc2c1C(=O)c1ccncc1C2=O [Compound 51, Ethyl 4,9-dioxo-4,9-dihydroisoxazolo[4,5-g]isoquinoline-3-carboxylate] | 12 ± 2.4 µM
CC(C)(C)OC(=O)c1noc2c1C(=O)c1ncccc1C2=O [Compound 54, Tert-butyl 4,9-dioxo-4,9-dihydroisoxazolo[5,4-g]quinoline-3-carboxylate] | 3.1 ± 0.43 µM
CC(C)(C)OC(=O)c1noc2c1C(=O)c1cccnc1C2=O [Compound 55, Tert-butyl 4,9-dioxo-4,9-dihydroisoxazolo[4,5-g]quinoline-3-carboxylate] | 3.3 ± 0.65 µM
O=C(OCCc1ccc(Cl)cc1)c1noc2c1C(=O)c1ncccc1C2=O [Compound 56, 4-chlorophenethyl 4,9-dioxo-4,9-dihydroisoxazolo[5,4-g]quinoline-3-carboxylate] | 15 ± 1.3 µM
O=C(OCCc1ccc(Cl)cc1)c1noc2c1C(=O)c1cccnc1C2=O [Compound 57, 4-chlorophenethyl 4,9-dioxo-4,9-dihydroisoxazolo[4,5-g]quinoline-3-carboxylate] | 9.9 ± 2.2 µM
O=C(OCC(F)(F)F)c1noc2c1C(=O)c1cccnc1C2=O [Compound 59, 2,2,2-Trifluoroethyl 4,9-dioxo-4,9-dihydroisoxazolo[4,5-g]quinoline-3-carboxylate] | 14 ± 2.9 µM
N#CCCOC(=O)c1noc2c1C(=O)c1cccnc1C2=O [Compound 60, 2-Cyanoethyl 4,9-dioxo-4,9-dihydroisoxazolo[4,5-g]quinoline-3-carboxylate] | 10 ± 1.48 µM
O=C(OCCc1cccc(F)c1)c1noc2c1C(=O)c1cccnc1C2=O [Compound 61, 3-Fluorophenethyl 4,9-dioxo-4,9-dihydroisoxazolo[4,5-g]quinoline-3-carboxylate] | 8.7 ± 0.54 µM
O=C(OCCc1ccc([N+](=O)[O-])cc1)c1noc2c1C(=O)c1cccnc1C2=O [Compound 62, 4-Nitrophenethyl 4,9-dioxo-4,9-dihydroisoxazolo[4,5-g]quinoline-3-carboxylate] | 11 ± 3.8 µM
O=C1c2ncccc2C(=O)c2c(COc3ccccc3)noc21 [Compound 65, 3-(Phenoxymethyl) isoxazolo[4,5-g]quinoline-4,9-dione] | 0.82 ± 0.28 µM
CS(=O)(=O)c1ccc(OCc2noc3c2C(=O)c2cccnc2C3=O)cc1 [Compound 67, 3-((4-(Methylsulfonyl)phenoxy)methyl)isoxazolo[4,5-g]quinoline-4,9-dione] | 0.99 ± 0.13 µM
N#Cc1ccc(OCc2noc3c2C(=O)c2cccnc2C3=O)cc1 [Compound 68, 4-((4,9-Dioxo-4,9-dihydroisoxazolo[4,5-g]quinolin-3-yl)methoxy)benzonitrile] | 0.74 ± 0.25 µM
N#Cc1ccc(OCc2noc3c2C(=O)c2cccnc2C3=O)cc1F [Compound 69, 4-((4,9-Dioxo-4,9-dihydroisoxazolo[4,5-g]quinolin-3-yl)methoxy)-2-fluorobenzonitrile] | 0.96 ± 0.2 µM
COc1ccc(-c2noc3c2C(=O)c2cccnc2C3=O)cc1OC [Compound 70, 3-(3,4-Dimethoxyphenyl)isoxazolo[4,5-g]quinoline-4,9-dione] | 0.46 ± 0.15 µM
N#Cc1ccc(-c2noc3c2C(=O)c2cccnc2C3=O)c(F)c1 [Compound 71, 4-(4,9-Dioxo-4,9-dihydroisoxazolo[4,5-g]quinolin-3-yl)-3-fluorobenzonitrile] | 0.74 ± 0.25 µM

Same assay, conditions: read-out: TDP2 inhibitory activity IC50; mean ± SD from at least three independent experiments; recombinant TDP2

Compound | IC50
CCOC(=O)c1noc2c1C(=O)c1nccnc1C2=O [Compound 52, Ethyl-4,9-dioxo-4,9-dihydroisoxazolo[4,5-g]quinoxaline-3-carboxylate] | 9.3 ± 2.7 µM
O=C(OCCOC12CC3CC(CC(C3)C1)C2)c1noc2c1C(=O)c1cccnc1C2=O [Compound 63, 2-(((3 s,5s,7s)-Adamantan-1-yl)oxy)ethyl 4,9-dioxo-4,9-dihydroisoxazolo[4,5-g]quinoline-3-carboxylate] | 20 ± 0.18 µM
O=C1c2ncccc2C(=O)c2c(COc3ccccc3Cl)noc21 [Compound 66, 3-((2-Chlorophenoxy)methyl)isoxazolo[4,5-g]quinoline-4,9-dione] | 0.94 ± 0.24 µM
Ethyl 2-isopropyl-4,9-dioxo-4,9-dihydrofuro[2,3-g]quinoline-3-carboxylate [Compound 37] | 37 ± 2 µM
Ethyl 2-isopropyl-4,9-dioxo-4,9-dihydrofuro[3,2-g]quinoline-3-carboxylate [Compound 38] | > 111 µM
